According to PubChem BioAssay:
Records with an inconclusive call do not appear.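 How the source made its calls, unless noted: active means inhibition over a set limit, the all-compound mean plus 3 SD, in both replicate runs; inconclusive means over that limit in just one replicate run; inactive means at or under that limit in both runs.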

Legend:
[1] = S. cerevisiae growth inhibition in permissive medium (OD615), pilot counter-assay for S. cerevisiae lifespan shortening project, permissive growth control (AID 705;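 active means growth inhibition above 25% in both replicates, a cutoff set 3 SD above the mean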); details: OD615, 24 h, at 10 µM, hits give high values
Procedure, shortened: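 System: Engineered DeaD yeast | Buffer or medium: SC raffinose/galactose permissive medium | Doses: 10 µM single dose, 0.25% DMSO | Times: 24 h exposure, 30 °C | Measured by: OD615 turbidity read | Read-out: Yeast growth inhibition indicated by reduced 24 h OD615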

[2] = S. cerevisiae growth inhibition in restrictive medium, OD615, pilot screen, restrictive growth control, yeast lifespan reduction project (AID 706;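 active means growth inhibition above a set limit, 3 SD over mean compound inhibition, in both replicates, cut at about 43% in these data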;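 further: modified DeaD lifespan yeast strain shifted to restrictive glucose medium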); details: OD615, 48 h, at 10 µM, hits give high values
Procedure, shortened: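 Assay system: engineered S. cerevisiae DeaD strain; Buffer or medium: CSMM-D glucose medium; Dosing: 10 µM compound, 0.25% DMSO; Times: cell pre-growth 4 h, compound exposure 48 h, 30 °C; Detection: absorbance (optical density) measured at 615 nm.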

[3] = doxorubicin toxicity protection in MRP-1 cells – H69AR cells, CellTiter-Glo, duplicate, MRP-1 activator project, pilot screen (AID 807;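 active means viability increase at or above a cutoff of the median across tested compounds plus 3 SD, cut at about 8.5% in these data, passing the limit was not always enough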;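 further: compound pretreatment 18-22 h then 72 h combined with doxorubicin; 0% = doxorubicin alone and 100% = vehicle without doxorubicin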); details: H69AR viability with doxorubicin, CellTiter-Glo luminescence; at 10 µM; hits give high values
[4] = viability of HCT116 without oncogenic beta-catenin – human colon tumor cells, pilot screen (AID 823;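 active means cell viability at or below a set limit in both duplicate runs, the limit being the all-compound median minus 4 SD, cut at about 23% in these data, passing the limit was not always enough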;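 further: 0% = wells killed by 20 µM Hyamine and 100% = untreated DMSO cell wells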); details: HCT116 beta-catenin knockout viability, CellTiter-Glo, 60 h; at 10 µM; hits give low values
[5] = viability of PTEN-null HCT116 cells – cell-based, HCT116 clonal line, CellTiter-Glo, pilot screen (AID 824;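 active means viability at or below 27.92% in each of two runs, the all-compound median minus 4 SD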;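 further: 0% = 20 µM Hyamine control and 100% = vehicle cell control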); details: HCT116 PTEN-deleted viability, 60 h, at 10 µM, hits give low values
[6] = RAM pathway blockade in budding yeast – dse1pr::URA3 reporter, 5-FOA selection, pilot screen (AID 869);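 further: 0% = DMSO wells with no growth and 100% = 10 µM 1-NA-PP1 with full growth; RAM network block rescues cells from 5-FOA so hits raise OD615 growth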; details: S. cerevisiae dse1pr::URA3 5-FOA growth, OD615, 2 d; at 10 µM; hits give high values; strain carries analog-sensitive mutant Cbk1 kinase
[7] = RAM signaling pathway blockade in yeast – S. cerevisiae, Pdr1DBD-CYC8 efflux-inhibited sensitized strain, primary screen (AID 1298;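 active means RAM network inhibition above 8.4% in each of two replicates, 3 SD over the compound average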;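 further: 0% = DMSO untreated cells without growth and 100% = 10 µM 1-NA-PP1 full growth; higher means more yeast growth rescued from 5-FOA killing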); details: S. cerevisiae cbk1-as DSE1-URA3 strain, 5-FOA growth OD615, 2 d; at 50 µM; hits give high values

CCCC(=O)C1=C(SCC)CC(C)(C)C(C(=O)OC)C1=O (stereo unspecified)
inactive: growth inhibition [1] -14.4% | growth inhibition [2] -21.5% | viability increase [3] -2.57% | viability [4] 86.5% | viability [5] 91.8% | inhibition [6] -0.035% | RAM network inhibition [7] 3.4%

Cc1ccc2nc(NC(=O)CCNS(=O)(=O)c3cccs3)sc2c1
inactive: growth inhibition [1] -5.57% | growth inhibition [2] -7.59% | viability increase [3] 3.2% | viability [4] 87% | viability [5] 71.7% | inhibition [6] 0.45% | RAM network inhibition [7] 3.7%

Cc1cc(C)cc(N(CC(=O)N2CCc3ccccc32)S(=O)(=O)c2c(C)noc2C)c1
inactive: growth inhibition [1] -11.2% | growth inhibition [2] -5.73% | viability increase [3] -4.52% | viability [4] 90.4% | viability [5] 89.9% | inhibition [6] 2.83% | RAM network inhibition [7] 0.55%

COc1ccccc1NC=C1C(=O)OC(C)(C)OC1=O
inactive: growth inhibition [1] -17.5% | growth inhibition [2] -7.71% | viability increase [3] -2.6% | viability [4] 91% | viability [5] 101% | inhibition [6] 0.955% | RAM network inhibition [7] 2.48%

COc1ccc(N2Cc3cccc(C(=O)NC(C)CCc4ccco4)c3C2=O)cc1 (stereo unspecified)
inactive: growth inhibition [1] -3.44% | growth inhibition [2] -3.73% | viability increase [3] 3.67% | viability [4] 95.3% | viability [5] 95.3% | inhibition [6] 1.92% | RAM network inhibition [7] 7.29%

CCNC(=O)CN(c1ccc(CC)cc1)S(C)(=O)=O
inactive: growth inhibition [1] -5% | growth inhibition [2] -18% | viability increase [3] -0.8% | viability [4] 97.9% | viability [5] 106% | inhibition [6] 0.76% | RAM network inhibition [7] 1.88%

Cc1cc(C)n2c(SCC(=O)Nc3ccccc3)nnc2n1
inactive: growth inhibition [1] -7.49% | growth inhibition [2] -9.43% | viability increase [3] -2.57% | viability [4] 102% | viability [5] 91.4% | inhibition [6] 1.94% | RAM network inhibition [7] -0.67%

CCOC(=O)C1=C2N(C)c3ccccc3N2CCC1=O
inactive: growth inhibition [1] 8.71% | growth inhibition [2] 4.85% | viability increase [3] -3.21% | viability [4] 97.5% | viability [5] 93.8% | inhibition [6] 1.9% | RAM network inhibition [7] -0.41%

C=C(C)CSc1nc2c(cc1C#N)CCC2
inactive: growth inhibition [1] 9.43% | growth inhibition [2] 21.6% | viability increase [3] 1.11% | viability [4] 99.4% | viability [5] 99.1% | inhibition [6] 2.3% | RAM network inhibition [7] 1.58%

N#Cc1ccc(CSCC(=O)O)cc1
inactive: growth inhibition [1] -10.3% | growth inhibition [2] -2.01% | viability increase [3] 1.1% | viability [4] 97.4% | viability [5] 107% | inhibition [6] 2.8% | RAM network inhibition [7] 4.42%

CCOCCOCN(C#N)c1nc(OC)nc(N(C)C)n1
inactive: growth inhibition [1] -5.92% | growth inhibition [2] 0.69% | viability increase [3] 1.74% | viability [4] 102% | viability [5] 99.9% | inhibition [6] 0.555% | RAM network inhibition [7] 2.46%

Cc1ccc(/C(O)=C2\C(=O)C(=O)N(CCN(C)C)C2c2ccccc2F)cc1 (stereo unspecified)
inactive: growth inhibition [1] -10.5% | growth inhibition [2] -5.25% | viability increase [3] -2.92% | viability [4] 88.3% | viability [5] 87.1% | inhibition [6] -0.9% | RAM network inhibition [7] -1.02%

Cc1c(C(=O)NCCN2CCOCC2)oc2ccc(S(=O)(=O)N3CCCCCC3)cc12
inactive: growth inhibition [1] -3.55% | growth inhibition [2] -1.55% | viability increase [3] -2.1% | viability [4] 86.1% | viability [5] 90.6% | inhibition [6] 1.15% | RAM network inhibition [7] -1.39%

O=C(CN(C1CCCCC1)S(=O)(=O)c1ccc(F)cc1)NCCCO
inactive: growth inhibition [1] -6.21% | growth inhibition [2] 2.23% | viability increase [3] -0.51% | viability [4] 103% | viability [5] 98.1% | inhibition [6] 1.75% | RAM network inhibition [7] 1.27%

CC(=O)c1c(C)[nH]c(C(=O)N2CCN(c3ncccn3)CC2)c1C
inactive: growth inhibition [1] -2.15% | growth inhibition [2] -5.67% | viability increase [3] -1.39% | viability [4] 86.8% | viability [5] 96.6% | inhibition [6] 1.43% | RAM network inhibition [7] -0.51%

COC(=O)c1ccsc1NC(=O)c1ccc2c(c1)OCCO2
inactive: growth inhibition [1] 2.02% | growth inhibition [2] -2.86% | viability increase [3] -4.78% | viability [4] 81% | viability [5] 68.1% | inhibition [6] 1.8% | RAM network inhibition [7] 2.08%

O=C1CCc2cc(S(=O)(=O)NC(Cc3ccccc3)C(=O)NC3CCCC3)ccc2N1 (stereo unspecified)
inactive: growth inhibition [1] -11.3% | growth inhibition [2] -9.16% | viability increase [3] -0.35% | viability [4] 96.8% | viability [5] 98.8% | inhibition [6] 1.86% | RAM network inhibition [7] 0.41%

Cc1ccc(-c2nnc(N3CCCCC3)c3ccccc23)cc1S(=O)(=O)N1CCN(C)CC1
inactive: growth inhibition [1] -1.95% | growth inhibition [2] -1.92% | viability increase [3] -5.28% | viability [4] 48% | viability [5] 60.2% | inhibition [6] 0.285% | RAM network inhibition [7] -2.14%
